Test results published in publication PMC9063559 (RSC Advances, 2019).

Key:
Assay type in all cases: cell-based
[1] = test system: Trypanosoma brucei rhodesiense (STIB 900 strain, trypomastigotes); experiment: in vitro activity against Trypanosoma brucei rhodesiense; conditions: RHODESIENSE|STIB900, read-out: IC50 T. brucei rhodesiense
Outline: (§1)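 Test compounds were run in vitro in parallel against P. falciparum NF54 and K1, T. cruzi Tulahuen C4 amastigotes, T. b. rhodesiense STIB 900 trypomastigotes, L. donovani MHOM-ET-67/L82 amastigotes and rat L6 skeletal myoblasts. Each IC50 is the mean of two independent assays, with individual values within a factor of 2. Selectivity index = L6 IC50 ÷ P. falciparum IC50 for the respective strain.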

[2] = test system: Plasmodium falciparum (NF54 strain); experiment: in vitro antiplasmodial activity, chloroquine-sensitive NF54 strain; conditions: NF54, read-out: IC50 P. falciparum (NF54 strain)
Outline: as §1

[3] = test system: Leishmania donovani (MHOM-ET-67/L82, amastigotes); experiment: in vitro activity against Leishmania donovani; conditions: read-out: IC50 L. donovani
Outline: as §1

[4] = cytotoxicity against mammalian host cells; conditions: rat, rat skeletal myoblast L6 cells
Outline: as §1

Work on `Nc1nc(N)nc(Nc2ccc([As]3SCC(CO)S3)cc2)n1` (stereo not shown) [Melarsoprol] yielded an IC50 [1] of 30 nM.
With `C[C@@H]1CC[C@H]2[C@@H](C)C(=O)O[C@@H]3O[C@@]4(C)CC[C@@H]1[C@]32OO4` [Artemisinin] the IC50 [2] was 21 nM.
`CCCCCCCCCCCCCCCCOP(=O)([O-])OCC[N+](C)(C)C` [Miltefosine] gave an IC50 [3] of 1080 nM.
In the case of `COc1cc([C@@H]2c3cc4c(cc3[C@H](O)[C@H]3COC(=O)[C@H]23)OCO4)cc(OC)c1OC` [Podophyllotoxin], the IC50 [4] is reported as 9.6 nM.
